Source: article PMC9827036 (Current Research in Pharmacology and Drug Discovery, 2022)
Read-outs that look alike come from different tables or passages of the source.

Experiments:
FAK [1] = target: T1, FAK (Homo sapiens, UniProt Q05397); assay: Western blot of FAK-Tyr-397 phosphorylation in suspended Caco-2 cells; format: cell-based
Procedure, shortened: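 Caco-2 cells held in suspension on plates pre-coated with 1% heat-inactivated BSA to avoid adhesion-driven FAK activation. Treated with compound (100 pM–1000 nM) or H2O for 1 h at 37 °C, then lysed. Lysates resolved by 10% SDS-PAGE on nitrocellulose, probed for pTyr-397 FAK with total FAK as loading control. Read-out: pTyr-397/FAK fold change; n = 4–8.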

FAK [2] = target: T1, FAK; settings: 10 nM, suspended Caco-2 cells; ref Wang et al., 2019b; cited from earlier work
Caco-2 cells = settings: in vitro; ref Wang et al., 2019b; cited from earlier work

T1 sequence (Q05397 whole entry): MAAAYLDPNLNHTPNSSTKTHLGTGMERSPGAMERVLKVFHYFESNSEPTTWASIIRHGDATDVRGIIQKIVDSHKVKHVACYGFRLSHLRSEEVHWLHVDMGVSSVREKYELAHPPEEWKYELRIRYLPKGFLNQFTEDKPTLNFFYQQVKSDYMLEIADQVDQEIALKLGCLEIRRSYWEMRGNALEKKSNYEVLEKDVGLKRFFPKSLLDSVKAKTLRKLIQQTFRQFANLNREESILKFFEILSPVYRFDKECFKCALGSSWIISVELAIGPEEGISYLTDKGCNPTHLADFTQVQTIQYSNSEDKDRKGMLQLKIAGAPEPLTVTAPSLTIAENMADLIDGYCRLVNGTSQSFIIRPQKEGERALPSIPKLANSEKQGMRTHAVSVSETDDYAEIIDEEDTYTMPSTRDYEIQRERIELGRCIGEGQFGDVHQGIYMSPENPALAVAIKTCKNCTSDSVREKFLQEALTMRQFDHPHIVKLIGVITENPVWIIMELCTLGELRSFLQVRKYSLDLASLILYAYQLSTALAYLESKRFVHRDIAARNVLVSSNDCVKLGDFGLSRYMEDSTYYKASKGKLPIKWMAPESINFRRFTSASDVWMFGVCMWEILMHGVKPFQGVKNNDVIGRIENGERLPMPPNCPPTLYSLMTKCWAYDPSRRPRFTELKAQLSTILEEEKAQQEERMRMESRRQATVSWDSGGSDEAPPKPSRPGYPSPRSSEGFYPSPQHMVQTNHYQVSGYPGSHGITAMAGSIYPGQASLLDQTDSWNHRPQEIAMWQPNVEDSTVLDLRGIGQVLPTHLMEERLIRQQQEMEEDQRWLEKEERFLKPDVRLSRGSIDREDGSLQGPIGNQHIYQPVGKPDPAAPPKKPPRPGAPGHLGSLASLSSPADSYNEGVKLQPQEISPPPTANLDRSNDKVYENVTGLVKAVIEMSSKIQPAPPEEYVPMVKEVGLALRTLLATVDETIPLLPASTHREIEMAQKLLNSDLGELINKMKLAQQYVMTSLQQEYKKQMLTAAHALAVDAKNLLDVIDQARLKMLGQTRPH

FAK activation (FAK [1]; 10–1000 nM) | FAK activation (positive control) (FAK [1]; 100 nM, Caco-2 cells) | SMILES | FAK activation (FAK [2]) [%] | lowest concentration stimulating Caco-2 cell monolayer wound closure (Caco-2 cells) [nM]
did not activate FAK | – | CN(C)C(CNC(=O)Nc1cc(C(F)(F)F)ccc1N1CCOCC1)c1ccncc1 (stereo not shown) [M64, 1-(2-(dimethylamino)-2-(pyridin-4-yl)ethyl)-3-(2-morpholino-5-(trifluoromethyl)phenyl)urea] | – | –
– | activates FAK | COc1ccc(C2CCCN2C(=O)Nc2cc(C(F)(F)F)ccc2N2CCOCC2)cc1 (stereo not shown) [ZN40099027] | 14.8 | 10
